Measured values pooled from the literature.
Lines come from different studies, so protocols differ. pIC50: −log10 of the molar value.
Effect on: cell growth or viability

| Compound | cell line | method | time | measurement | result |
| --- | --- | --- | --- | --- | --- |
| O=C1CS/C(=N\c2cc(C(F)(F)F)ccc2-c2nnc(N3C(=O)CS/C3=N\c3cc(O)cc(Br)c3)s2)N1c1cc(O)cc(Br)c1 | WI-38 | MTT |  | pIC50 | 4.15 |
| COc1cc(C2C3=C(COC3=O)N(CCO)c3cc4c(cc32)CCC4)cc(OC)c1OC (stereo not shown) | E0771 | ATP luminescence | 48 h | pIC50 | 7.41 |
| OCc1ccc(-c2nn(Cc3cccnc3)c3cccnc23)o1 | HuCCT-1 | ATP luminescence |  | pIC50 | < 4.34 |
| O=C1CS/C(=N\c2ccccc2O)N1c1nnc(-c2ccc(C(F)(F)F)cc2/N=C2\SCC(=O)N2c2ccccc2O)s1 | WI-38 | MTT |  | pIC50 | 4.49 |
| CC1(P2(=O)CCCCC2)CCCCC1 | HaCaT | MTT | 72 h | pIC50 | < 4.00 |
| Cc1nc(Nc2ncc(C(=O)Nc3c(C)cccc3Cl)s2)cc(N2CC[C@H](O)C2)n1 | KARPAS-299 | ATP luminescence | 72 h | pIC50 | < 5.00 |
| NCc1ccc(-c2nn(Cc3ccccc3)c3ccccc23)o1 | HuCCT-1 | ATP luminescence |  | pIC50 | < 4.34 |
| CC(C)C(=O)Nc1ccc([N+](=O)[O-])c(C(F)(F)F)c1 | HaCaT | MTS | 48 h | pIC50 | < 4.00 |
| CCCCCC(=O)Nc1ccc(-c2ccc3ncn(CCC)c(=O)c3c2)cn1 | HCC827 | CCK-8 | 72 h | pIC50 | 6.80 |
| OCc1ccc(-c2nn(Cc3cccnc3)c3ccccc23)o1 | HuCCT-1 | ATP luminescence |  | pIC50 | < 4.34 |
| Cc1cccc([N+](=O)[O-])c1N=C1SCC(=O)N1c1nnc(-c2ccc(C(F)(F)F)cc2N=C2SCC(=O)N2c2c(C)cccc2[N+](=O)[O-])s1 | WI-38 | MTT |  | pIC50 | 4.17 |
| CCCn1cnc2ccc(-c3ccc(NC(=O)CC4CC4)nc3)cc2c1=O | HCC827 | CCK-8 | 72 h | pIC50 | 6.04 |
| CC(C)[C@@H]1NC(=O)/C(=C/c2cnc[nH]2)NC1=O | ASPC1 | SRB |  | pIC50 | < 4.82 |
| CCCCC(=O)Nc1ccc(-c2ccc3ncn(CCCF)c(=O)c3c2)cn1 | HCC827 | CCK-8 | 72 h | pIC50 | 7.04 |
| COc1cccc2c1C(=O)c1c(O)c3c(c(O)c1C2=O)C[C@@](O)(C(=O)CO)C[C@@H]3O[C@H]1C[C@H](N)[C@H](O)[C@H](C)O1 | HaCaT | MTT | 72 h | pIC50 | 6.52 |
| CCCn1cnc2ccc(-c3ccc(N4CCC(C)CC4=O)nc3)cc2c1=O (stereo not shown) | HCC827 | CCK-8 | 72 h | pIC50 | < 5.00 |
| Cc1ccc(S(=O)(=O)[O-])cc1.Nc1c([I+]c2ccccc2)c(=O)oc2ccccc12 | HaCaT | MTT | 48 h | IC50 | 35 µg/mL |
| CCCCC(=O)Nc1ccc(-c2ccc3ncn(CCF)c(=O)c3c2)cn1 | HCC827 | CCK-8 | 72 h | pIC50 | 6.44 |
| COc1cnccc1Cn1nc(-c2ccc(CO)o2)c2ccccc21 | HuCCT-1 | ATP luminescence |  | pIC50 | < 4.34 |
